{
  "source": "ChEMBL document CHEMBL4825676",
  "about": "“Design and biological evaluation of cinnamic and phenylpropionic amide derivatives as novel dual inhibitors of HIV-1 protease and reverse transcriptase” (Eur J Med Chem, 2021)",
  "key": {"[1]": {"system": "Human immunodeficiency virus 1", "experiment": "Antiviral activity against HIV1 NL4-3 Env-deficient VSV-G pseudotyped virus infected in human SUP-T1 cells assessed as inhibition of late stage viral production when host cells were infected with compound pretreated viral particles at 10 uM measured after 48 hrs by luciferase assay relative to control", "type": "functional", "conditions": "Human immunodeficiency virus 1, NL4-3, SUP-T1", "summary_of_the_method": "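Late-stage assay: VSV-G pseudotyped HIV-1 was made by co-transfecting 293T cells with pNL4-3-E⁻R⁻ (or DRV-resistant variants) plus pHCMV-G. Inhibitors in DMSO were added to the medium 5 h post-transfection. After 48 h at 37 °C, supernatant virus infected SupT1 cells for 48 h, and luciferase was read in the newly infected cells. Quintuplicate; inhibition at one fixed concentration and EC50.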"}, "[2]": {"system": "Human immunodeficiency virus 1", "experiment": "Antiviral activity against HIV1 NL4-3 VSV-G pseudotyped virus infected in human SUP-T1 cells assessed as inhibition of early stage viral production at 10 uM measured after 48 hrs by luciferase assay relative to control", "type": "functional", "conditions": "Human immunodeficiency virus 1, NL4-3, SUP-T1", "summary_of_the_method": "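Early-stage assay: SupT1 cells (1 × 10⁵/mL) were infected with VSV-G-pseudotyped HIV-1(NL4-3), and compounds were added afterward, with final DMSO held at 1% (v/v). After 48 h the cells were lysed and firefly luciferase activity was measured. Quintuplicate; inhibition at one fixed concentration and EC50.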"}, "[3]": {"molecular_target": "Human immunodeficiency virus type 1 reverse transcriptase (Human immunodeficiency virus 1, UniProt Q72547)", "experiment": "Inhibition of wild type HIV-1 NL4-3 reverse transcriptase using random mRNA as template and GADPH as primer measured at 42 degreeC for 5 mins, 95 degreeC for 10sec and 60 degreeC for 60 sec by qRT-PCR analysis"}, "[4]": {"molecular_target": "Human immunodeficiency virus type 1 protease (Human immunodeficiency virus 1, UniProt Q72874)", "experiment": "Inhibition of wild type HIV1 protease expressed in Escherichia coli using Arg-Glu (EDANS)-Ser-Gln-Asn-Tyr-Pro-Ile-Val-Gln-Lys(DABCYL)-Arg as substrate preincubated for 20 to 30 mins followed by substrate addition and measured for 10 mins by FRET assay", "summary_of_the_method": "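Recombinant HIV-1 PR was expressed in E. coli and purified. It was mixed with inhibitor (DMSO stock) for 20–30 min at room temperature before addition of the EDANS/DABCYL-labelled peptide. Buffer: 0.1 M sodium acetate, 1 M NaCl, 1 mM EDTA, 1 mM DTT, 2% DMSO, 1 mg/mL BSA, pH 4.7. Triplicate; mean of three independent experiments.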"}},
  "note": "pIC50: −log10 of the molar value.",
  "data": [
    {"smiles": "CC(C)CN(C[C@@H](O)[C@H](Cc1ccccc1)NC(=O)O[C@H]1CO[C@H]2OCC[C@H]21)S(=O)(=O)c1ccc(N)cc1", "values": [
      {"measurement": "inhibition at 10 µM", "setting": "[1]", "result": 99, "unit": "%"},
      {"measurement": "inhibition at 10 µM", "setting": "[2]", "result": 2, "unit": "%"}
    ]},
    {"smiles": "COc1ccc(S(=O)(=O)N(CC(C)C)C[C@@H](O)[C@H](Cc2ccccc2)NC(=O)/C=C/c2ccc(O)c(OC)c2)cc1", "values": [
      {"measurement": "pIC50", "setting": "[3]", "result": 6.84},
      {"measurement": "pIC50", "setting": "[4]", "result": 8.53}
    ]},
    {"smiles": "COc1cc(CCC(=O)N[C@@H](Cc2ccccc2)[C@H](O)CN(CC(C)C)S(=O)(=O)c2ccc(N)cc2)ccc1O", "values": [
      {"measurement": "pIC50", "setting": "[3]", "result": 7.50},
      {"measurement": "pIC50", "setting": "[4]", "result": 9.24}
    ]},
    {"smiles": "COc1cc(CCC(=O)N[C@@H](Cc2ccccc2)[C@H](O)CN(CC(C)C)S(=O)(=O)c2ccc(N)cc2)c(OC)cc1O", "values": [
      {"measurement": "pIC50", "setting": "[3]", "result": 6.95},
      {"measurement": "pIC50", "setting": "[4]", "result": 7.16}
    ]},
    {"smiles": "CCCN(C[C@@H](O)[C@H](Cc1ccccc1)NC(=O)CCc1cc(OC)c(O)cc1OC)S(=O)(=O)c1ccc(OC)cc1", "values": [
      {"measurement": "pIC50", "setting": "[3]", "result": 8.19},
      {"measurement": "pIC50", "setting": "[4]", "result": 7.06}
    ]},
    {"smiles": "COc1ccc(S(=O)(=O)N(C[C@@H](O)[C@H](Cc2ccccc2)NC(=O)/C=C/c2ccc(O)c(OC)c2)C2CC2)cc1", "values": [
      {"measurement": "pIC50", "setting": "[3]", "result": 7.36},
      {"measurement": "pIC50", "setting": "[4]", "result": 7.01}
    ]},
    {"smiles": "COc1cc(/C=C/C(=O)N[C@@H](Cc2ccccc2)[C@H](O)CN(CC(C)C)S(=O)(=O)c2ccc(SC)cc2)ccc1O", "values": [
      {"measurement": "pIC50", "setting": "[3]", "result": 7.00},
      {"measurement": "pIC50", "setting": "[4]", "result": 7.80}
    ]},
    {"smiles": "COc1ccc(S(=O)(=O)N(CC(C)C)C[C@@H](O)[C@H](Cc2ccccc2)NC(=O)/C=C/c2ccc(O)c(O)c2)cn1", "values": [
      {"measurement": "pIC50", "setting": "[3]", "result": 7.45},
      {"measurement": "pIC50", "setting": "[4]", "result": 8.54}
    ]},
    {"smiles": "COc1ccc(S(=O)(=O)N(C[C@@H](O)[C@H](Cc2ccccc2)NC(=O)CCc2cc(OC)c(O)cc2OC)C2CC2)cc1", "values": [
      {"measurement": "pIC50", "setting": "[3]", "result": 8.05},
      {"measurement": "pIC50", "setting": "[4]", "result": 6.79}
    ]},
    {"smiles": "COc1cc(/C=C/C(=O)N[C@@H](Cc2ccccc2)[C@H](O)CN(CC(C)C)S(=O)(=O)c2ccc(N)cc2)ccc1O", "values": [
      {"measurement": "pIC50", "setting": "[3]", "result": 7.36},
      {"measurement": "pIC50", "setting": "[4]", "result": 8.51}
    ]},
    {"smiles": "COc1ccc(S(=O)(=O)N(C[C@@H](O)[C@H](Cc2ccccc2)NC(=O)CCc2cc(OC)c(O)cc2OC)C(C)C)cc1", "values": [
      {"measurement": "pIC50", "setting": "[3]", "result": 6.52},
      {"measurement": "pIC50", "setting": "[4]", "result": 7.15}
    ]},
    {"smiles": "CC(C)CN(C[C@@H](O)[C@H](Cc1ccccc1)NC(=O)/C=C/c1ccc(O)c(O)c1)S(=O)(=O)c1ccc(N)cc1", "values": [
      {"measurement": "pIC50", "setting": "[3]", "result": 8.12},
      {"measurement": "pIC50", "setting": "[4]", "result": 9.70}
    ]},
    {"smiles": "COc1ccc(S(=O)(=O)N(CC(C)C)C[C@@H](O)[C@H](Cc2ccccc2)NC(=O)/C=C/c2cc(OC)c(O)c(OC)c2)cn1", "values": [
      {"measurement": "pIC50", "setting": "[3]", "result": 7.94},
      {"measurement": "pIC50", "setting": "[4]", "result": 7.16}
    ]},
    {"smiles": "COc1ccc(S(=O)(=O)N(CC(C)C)C[C@@H](O)[C@H](Cc2ccccc2)NC(=O)CCc2ccc(O)c(OC)c2)cn1", "values": [
      {"measurement": "pIC50", "setting": "[3]", "result": 6.62},
      {"measurement": "pIC50", "setting": "[4]", "result": 9.80}
    ]},
    {"smiles": "COc1ccc(S(=O)(=O)N(C[C@@H](O)[C@H](Cc2ccccc2)NC(=O)CCc2ccc(O)c(O)c2)C2CC2)cc1", "values": [
      {"measurement": "pIC50", "setting": "[3]", "result": 7.34},
      {"measurement": "pIC50", "setting": "[4]", "result": 8.39}
    ]},
    {"smiles": "COc1ccc(S(=O)(=O)N(C[C@@H](O)[C@H](Cc2ccccc2)NC(=O)/C=C/c2ccc(O)c(OC)c2)C(C)C)cc1", "values": [
      {"measurement": "pIC50", "setting": "[3]", "result": 7.06},
      {"measurement": "pIC50", "setting": "[4]", "result": 7.01}
    ]},
    {"smiles": "COc1ccc(S(=O)(=O)N(C[C@@H](O)[C@H](Cc2ccccc2)NC(=O)CCc2ccc(O)c(O)c2)C(C)C)cc1", "values": [
      {"measurement": "pIC50", "setting": "[3]", "result": 7.69},
      {"measurement": "pIC50", "setting": "[4]", "result": 8.83}
    ]},
    {"smiles": "COc1ccc(S(=O)(=O)N(C[C@@H](O)[C@H](Cc2ccccc2)NC(=O)/C=C/c2cc(OC)c(O)c(OC)c2)C(C)C)cc1", "values": [
      {"measurement": "pIC50", "setting": "[3]", "result": 6.70},
      {"measurement": "pIC50", "setting": "[4]", "result": 6.28}
    ]},
    {"smiles": "COc1ccc(S(=O)(=O)N(C[C@@H](O)[C@H](Cc2ccccc2)NC(=O)/C=C/c2ccc(O)c(O)c2)C(C)C)cc1", "values": [
      {"measurement": "pIC50", "setting": "[3]", "result": 7.27},
      {"measurement": "pIC50", "setting": "[4]", "result": 7.27}
    ]},
    {"smiles": "CCCN(C[C@@H](O)[C@H](Cc1ccccc1)NC(=O)CCc1ccc(O)c(O)c1)S(=O)(=O)c1ccc(OC)cc1", "values": [
      {"measurement": "pIC50", "setting": "[3]", "result": 8.12},
      {"measurement": "pIC50", "setting": "[4]", "result": 9.27}
    ]},
    {"smiles": "COc1cc(CCC(=O)N[C@@H](Cc2ccccc2)[C@H](O)CN(CC(C)C)S(=O)(=O)c2ccc(SC)cc2)c(OC)cc1O", "values": [
      {"measurement": "pIC50", "setting": "[3]", "result": 7.22},
      {"measurement": "pIC50", "setting": "[4]", "result": 7.05}
    ]},
    {"smiles": "COc1ccc(S(=O)(=O)N(CC(C)C)C[C@@H](O)[C@H](Cc2ccccc2)NC(=O)CCc2cc(OC)c(O)cc2OC)cc1", "values": [
      {"measurement": "pIC50", "setting": "[3]", "result": 7.14},
      {"measurement": "pIC50", "setting": "[4]", "result": 6.98}
    ]}
  ]
}
